Assay results reported in ChEMBL document CHEMBL4665798, “Novel Human Urate Transporter 1 Inhibitors as Hypouricemic Drug Candidates with Favorable Druggability” (J Med Chem, 2020).

System: Mus musculus
Test: Hypouricemic activity in Kunming mouse model of xanthine/potassium oxonate-induced acute hyperuricemia assessed as decrease in serum uric acid level at 2 mg/kg administered 3 hrs prior to xanthine/potassium oxonate and measured after 6 hrs relative to control
Format: functional
Parameters: scale not given: the % may be the effect or the level left
Conditions: time 9 hrs
Method in brief: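 Male Kunming mice, hyperuricemia induced by intragastric xanthine plus subcutaneous potassium oxonate (0.2 mL each). […] Groups: normal vehicle, untreated model, active control, test. Serum uric acid measured. Decrease ratio = (model SUA − compound SUA)/(model SUA − vehicle SUA).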

| Compound | Activity (2 mg/kg) [%] | Activity [%] |
| --- | --- | --- |
| C[C@H](Sc1nc2ncccc2n1-c1ccc(C2CC2)c2ccccc12)C(=O)O (stereo in doubt; 44a) | 12.87 | – |
| C[C@@H](Sc1nc2ncccc2n1-c1ccc(C2CC2)c2ccccc12)C(=O)O (stereo in doubt; 44b) | 40.58 | – |
| C[C@H](Sc1nc2ncccc2n1-c1ccc(C2CC2)c2ccccc12)C(=O)O (stereo in doubt; 44c) | 31.02 | – |
| C[C@@H](Sc1nc2ncccc2n1-c1ccc(C2CC2)c2ccccc12)C(=O)O (stereo in doubt; 44d) | 98.04 | – |
| C[C@H](Sc1nc2cnccc2n1-c1ccc(C2CC2)c2ccccc12)C(=O)O (stereo in doubt; 54a) | 58.08 | – |
| C[C@@H](Sc1nc2cnccc2n1-c1ccc(C2CC2)c2ccccc12)C(=O)O (stereo in doubt; 54b) | 32.44 | – |
| C[C@H](Sc1nc2cnccc2n1-c1ccc(C2CC2)c2ccccc12)C(=O)O (stereo in doubt; 54c) | 93.54 | – |
| C[C@@H](Sc1nc2cnccc2n1-c1ccc(C2CC2)c2ccccc12)C(=O)O (stereo in doubt; 54d) | 57.89 | – |
| CCc1oc2ccccc2c1C(=O)c1cc(Br)c(O)c(Br)c1 [BENZBROMARONE] | – | 36 |
